How the values were obtained:
Format in all cases: functional
Mus musculus [1] = species: Mus musculus; assay: Effect on the antagonism of bicuculline-induced tonic-extensor convulsions (B)
Method in brief: (§1)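 Male albino CF-1 mice, 18-22 g. Compounds were dissolved or suspended in 0.25% aqueous methylcellulose and given intraperitoneally to groups of four or six mice per dose, at multiple dose levels. ED50 was calculated by the Spearman-Karber method.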

Mus musculus [2] = species: Mus musculus; assay: Effect on the antagonism of nicotine-induced death (D); method in brief: as §1
Mus musculus [3] = species: Mus musculus; assay: Effect on the antagonism of nicotine-induced tonic-extensor convulsions (TE) in mice; method in brief: as §1
Mus musculus [4] = species: Mus musculus; assay: Effect on the antagonism of oxotremorine-induced hypothermia (OX); method in brief: as §1
Mus musculus [5] = species: Mus musculus; assay: Effect on the antagonism of pentylenetetrazole-induced clonic convulsions (P)
Mus musculus [6] = species: Mus musculus; assay: Effect of test compound on the potentiation of apomorphine-induced gnawing (AG) in aggregated mice; method in brief: as §1
Mus musculus [7] = species: Mus musculus; assay: Effect on the potentiation of gamma-butyrolactone-induced sleep (gamma-B); method in brief: as §1
Mus musculus [8] = species: Mus musculus; assay: Effect on the prolongation of hypoxic survival time (HS); method in brief: as §1
Mus musculus [9] = species: Mus musculus; assay: Effect on the potentiation of yohimbine-induced toxicity (Y) in aggregated mice; method in brief: as §1

Compound	ED50 (Mus musculus [1]; Mus musculus, read-out: ED50) [mg/kg]	ED50 (Mus musculus [2]; Mus musculus, read-out: ED50) [mg/kg]	ED50 (Mus musculus [3]; Mus musculus, read-out: ED50) [mg/kg]	ED50 (Mus musculus [4]) [mg/kg]	ED50 (Mus musculus [5]) [mg/kg]	ED50 (Mus musculus [6]) [mg/kg]	ED50 (Mus musculus [7]) [mg/kg]	ED50 (Mus musculus [8]) [mg/kg]	ED50 (Mus musculus [9]) [mg/kg]	ED50 (Mus musculus [1]) [mg/kg]	ED50 (Mus musculus [2]) [mg/kg]	ED50 (Mus musculus [3]) [mg/kg]
Oc1nnc2n1-c1ccc(Cl)cc1C(c1ccccc1)=NC2	40	1.6	1.4	> 50	5.6	> 50	6	> 50	> 50			
CCN(CC)CCCCn1nc2n(c1=O)-c1ccc(Cl)cc1C(c1ccccc1Cl)=NC2	> 12.5	0.8	0.8	10.5	4.4	> 12.5	12.5	7	> 12.5			
Oc1nnc2n1-c1ccc(Cl)cc1C(c1ccccc1Cl)=NC2	1	0.025	0.025	> 50	0.08	> 50	0.4	> 50	> 50			
Cn1nc2n(c1=O)-c1ccc(Cl)cc1C(c1ccccc1Cl)=NC2		0.002	0.002		0.14			2.2				
CCN(CC)CCn1nc2n(c1=O)-c1ccc(Cl)cc1C(c1ccccc1Cl)=NC2	0.7	0.1	0.09	> 100	0.45	> 100	0.4	4	> 100			
CN(C)CCn1nc2n(c1=O)-c1ccc(Cl)cc1C(c1ccccc1)=NC2	6	1.4	0.89	> 100	3.2	> 100	5	30	> 100			
CN(C)CCCn1nc2n(c1=O)-c1ccc(Cl)cc1C(c1ccccc1Cl)=NC2	14.9	1.1	0.9	> 50	6.3	7.4	2.2	> 50	> 50			
CN1CCN(CCn2nc3n(c2=O)-c2ccc(Cl)cc2C(c2ccccc2)=NC3)CC1	17.7	8	8	14.9	8.8	> 50	5.3	10.5	> 50			
CC(CN(C)C)Cn1nc2n(c1=O)-c1ccc(Cl)cc1C(c1ccccc1Cl)=NC2 (stereo not given)	7	1.1	1	> 50		> 50	2	40	> 50			
CN1CCN(CCn2nc3n(c2=O)-c2ccc(Cl)cc2C(c2ccccc2Cl)=NC3)CC1	3.1			12.5	0.3	> 25	0.2	3.1	> 25			
CN1CCN(CCCn2nc3n(c2=O)-c2ccc(Cl)cc2C(c2ccccc2Cl)=NC3)CC1	> 25	0.5	0.4	25	3.7	> 25	3.7	> 30	25			
O=c1n(CCCN2CCN(CCO)CC2)nc2n1-c1ccc(Cl)cc1C(c1ccccc1Cl)=NC2	12.5	0.56	0.5	> 25	6.3	> 30	2	20	> 25			
CN(C)CCCn1nc2n(c1=O)-c1ccc(Cl)cc1C(c1ccccc1)=NC2	40	3.6	3.6	> 50	32	> 50	10	> 50	> 50			
CNCCCn1nc2n(c1=O)-c1ccc(Cl)cc1C(c1ccccc1Cl)=NC2	> 50	1.4	1.4	> 50	14.9	> 50	25	9	> 50			
Cn1nc2n(c1=O)-c1ccc(Cl)cc1C(c1ccccc1)=NC2	3	0.63	0.63	> 50	2.5	> 50			> 50	2	1.1	1
CCN(CC)CCn1nc2n(c1=O)-c1ccc(Cl)cc1C(c1ccccc1)=NC2	10	1.3	1.3	> 50	4	> 50	1	> 50	> 50			
O=c1n(CCCN2CCN(c3ccccc3)CC2)nc2n1-c1ccc(Cl)cc1C(c1ccccc1Cl)=NC2	> 50	40	40	> 50	> 50	> 50	> 50	> 50	> 50			
CCN(CC)CCCn1nc2n(c1=O)-c1ccc(Cl)cc1C(c1ccccc1Cl)=NC2	> 50	1.3	1.1	> 25	8.8	> 50	5.3	10	> 50			
CN(C)Cc1nnc2n1-c1ccc(Cl)cc1C(c1ccccc1)=NC2 [ADINAZOLAM]	0.7	0.13	0.11	5.3	0.9	5.3	1.6	5				
CN1C(=O)CN=C(c2ccccc2)c2cc(Cl)ccc21 [DIAZEPAM]	2.6	0.28	0.28	> 50	0.1	> 50	0.035	0.2	> 50			
CN(C)CCCN1c2ccccc2CCc2ccccc21 [IMIPRAMINE]	21	7	7	1		1	18	> 50	4			

From ChEMBL document CHEMBL1121423, “2,4-Dihydro-6-phenyl-1H-s-triazolo[4,3-a][1,4]benzoidiazepin-1-ones with antianxiety and antidepressant activity” (1980)
